We go through two compounds from ChEMBL document CHEMBL5674869, “The Histone Methyltransferase Inhibitor A-366 Uncovers a Role for G9a/GLP in the Epigenetics of Leukemia” (PLoS One, 2015).

The target of assay [1] is T1, Histone-lysine N-methyltransferase EHMT2 (Homo sapiens) (UniProt Q96KQ7).
T1 sequence (whole entry): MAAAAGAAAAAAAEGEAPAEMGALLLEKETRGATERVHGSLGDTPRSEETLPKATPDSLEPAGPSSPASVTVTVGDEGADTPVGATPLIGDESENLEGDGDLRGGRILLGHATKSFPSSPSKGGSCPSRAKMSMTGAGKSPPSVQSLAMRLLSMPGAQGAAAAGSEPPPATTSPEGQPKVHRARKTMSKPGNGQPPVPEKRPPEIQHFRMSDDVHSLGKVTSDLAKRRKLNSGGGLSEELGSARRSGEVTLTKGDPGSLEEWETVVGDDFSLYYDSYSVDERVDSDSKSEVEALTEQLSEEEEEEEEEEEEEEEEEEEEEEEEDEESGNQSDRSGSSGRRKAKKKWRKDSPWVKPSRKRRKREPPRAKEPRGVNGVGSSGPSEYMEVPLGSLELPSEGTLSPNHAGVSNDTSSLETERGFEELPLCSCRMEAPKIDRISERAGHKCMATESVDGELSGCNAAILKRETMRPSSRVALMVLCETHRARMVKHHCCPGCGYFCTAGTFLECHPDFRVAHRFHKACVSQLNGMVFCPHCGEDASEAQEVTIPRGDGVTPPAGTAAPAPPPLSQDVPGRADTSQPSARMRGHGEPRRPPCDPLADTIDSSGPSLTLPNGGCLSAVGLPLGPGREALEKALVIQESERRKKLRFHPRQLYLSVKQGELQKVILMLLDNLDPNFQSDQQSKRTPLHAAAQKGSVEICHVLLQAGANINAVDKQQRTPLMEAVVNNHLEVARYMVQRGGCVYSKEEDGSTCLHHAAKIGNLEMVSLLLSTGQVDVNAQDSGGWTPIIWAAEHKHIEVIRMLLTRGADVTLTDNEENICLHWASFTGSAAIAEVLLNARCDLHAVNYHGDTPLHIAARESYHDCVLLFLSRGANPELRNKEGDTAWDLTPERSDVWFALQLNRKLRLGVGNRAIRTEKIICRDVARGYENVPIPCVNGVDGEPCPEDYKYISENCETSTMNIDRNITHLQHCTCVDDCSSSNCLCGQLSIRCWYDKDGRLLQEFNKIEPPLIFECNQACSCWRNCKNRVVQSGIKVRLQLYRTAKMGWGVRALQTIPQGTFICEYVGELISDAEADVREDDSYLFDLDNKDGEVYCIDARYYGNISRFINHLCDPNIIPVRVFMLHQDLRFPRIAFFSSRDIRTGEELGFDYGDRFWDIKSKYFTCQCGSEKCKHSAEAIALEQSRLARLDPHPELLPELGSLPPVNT
Put plainly: Inhibition of G9a in human PC-3 cells assessed as decrease in total H3 levels at 10 uM by In cell Western assay. Type of assay: cell-based. The method in brief: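 PC-3 cells (5,000/well) adhered overnight, then treated in triplicate with DMSO or compound over a concentration range for 72 h at 37 °C, 5% CO2. Cells fixed in 3% formaldehyde, blocked in 1% BSA and co-stained 4 h for H3K9me2 (1:500) and total H3 (1:1000). Fluorescent secondaries read by Odyssey: 800 nm H3K9me2, 700 nm total H3.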

The test system of a further assay is MCF7. Nature of the assay: Antiproliferative activity against human MCF7 cells assessed as effect on colony formation at 0.1 to 10 uM after 14 days by crystal violet staining based clonogenic assay. Type of assay: functional, cell-based. Particulars: dose 0.1-10 µM, time 14.0 day. The method in brief:
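Clonogenic assay: 500 live cells per well were seeded into six-well plates in drug-free medium. Compound diluted in culture medium was added 24 h later. Cells were cultured at 37°C, then fixed and stained with 0.2% crystal violet. Colonies were counted on an automated colony counter.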

Assay [2] addresses T1, Histone-lysine N-methyltransferase EHMT2 (Homo sapiens). Put plainly: Inhibition of G9a in human MCF7 cells assessed as decrease in […] levels at 0.3 to 3 uM after 72 hrs by Western blot analysis. Type of assay: cell-based. Conditions: dose 0.3-3 µM.
Assay [3] shares this target. Put plainly: Inhibition of G9a in human MDA-MB-231 cells assessed as slight decrease in […] levels at 0.3 to 3 uM after 72 hrs by Western blot analysis. Type of assay: cell-based. Conditions: dose 0.3-3 µM.
Assay [4] shares this target. Nature of the assay: Inhibition of G9a in human HT-1080 cells assessed as decrease in […] levels after 2 days by AlphaLisa assay. Type of assay: cell-based. Conditions: time 2.0 day. The method, boiled down:
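HT-1080 cells treated 2 days with compound over a concentration range. Viability read by CellTiter-Glo; H3K9me2 measured by AlphaLISA and normalized to viability. % inhibition calculated relative to untreated cells set as 0%.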

For another assay, the system named is THP-1. Nature of the assay: Antiproliferative against human THP-1 cells after 5 days by Cell-Titer Glo assay. Type of assay: functional, cell-based. Particulars: THP-1, 120 h. The method in brief: (§1)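 ATCC tumor lines were grown in their recommended media with 10% FBS and STR-authenticated. Cells were exposed to compound for the stated number of days. Viable cells were read by CellTiter-Glo endpoint. Inhibition was the ratio of treated to untreated wells, with cell-free wells set as 100% inhibition. The EC50 was taken from the dose response.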

A further assay concerns RS4-11. Put plainly: Antiproliferative against human RS4-11 cells after 5 days by Cell-Titer Glo assay. Type of assay: functional, cell-based. Particulars: RS4-11, 120 h. The method, boiled down: as §1
The next assay concerns RPMI-8226. Nature of the assay: Antiproliferative against human RPMI-8226 cells after 5 days by Cell-Titer Glo assay. The format is functional, cell-based. Conditions: RPMI-8226, 120 h. The method, boiled down:
as §1

The next assay deals with HL-60. Nature of the assay: Antiproliferative against human HL-60 cells after 5 days by Cell-Titer Glo assay. Type of assay: functional, cell-based. Particulars: HL-60, 120 h. The method in brief: as §1
The subject of a further assay is K562. Nature of the assay: Antiproliferative against human K562 cells after 5 days by Cell-Titer Glo assay. The format is functional, cell-based. Conditions: K562, 120 h. The method in brief:
as §1

The subject of a further assay is CWR22R. Put plainly: Antiproliferative against human 22RV1 cells after 5 days by Cell-Titer Glo assay. Type of assay: functional, cell-based. Conditions: 22Rv1, 120 h. The method in brief:
as §1

The subject of a further assay is LN-229. Put plainly: Antiproliferative against human LN-229 cells after 5 days by Cell-Titer Glo assay. The format is functional, cell-based. Conditions: LN-229, 120 h. The method in brief:
as §1

A further assay deals with SK-BR-3. Nature of the assay: Antiproliferative against human SK-BR-3 cells after 5 days by Cell-Titer Glo assay. The format is functional, cell-based. Particulars: SK-BR-3, 120 h. The method in brief: as §1
The next assay has as its system NCI-H2009. Nature of the assay: Antiproliferative against human NCI-H2009 cells after 5 days by Cell-Titer Glo assay. Type of assay: functional, cell-based. Conditions: NCI-H2009, 120 h. The method, boiled down: as §1
The next assay deals with G-401. Nature of the assay: Antiproliferative against human G-401 cells after 7 days by Cell-Titer Glo assay. Type of assay: functional, cell-based. Particulars: G-401, 168 h. The method, boiled down: as §1
Another assay relates to Daoy. Put plainly: Antiproliferative against human Daoy cells after 7 days by Cell-Titer Glo assay. The format is functional, cell-based. Particulars: 168 h. The method in brief: as §1
In assay [5] the target is T1, Histone-lysine N-methyltransferase EHMT2 (Homo sapiens). Nature of the assay: Inhibition of G9a in human PC-3 cells assessed as decrease in H3K9me2 levels after 72 hrs by Western blot analysis.
Assay [6] has the same target. Put plainly: Inhibition of G9a in human MV4-11 cells assessed as increase in cell differentiation marker CD11b for 14 days by flow cytometry. Particulars: time 14.0 day.

The source made the active and inactive calls. No cut-off for these calls is given here. Bounds are passed on as bounds.

Take `COc1cc2c(cc1OCCCN1CCCC1)N=C(N)C21CCC1`: the inhibition result in assay [1] was “inactive”. Besides, the result in the assay with MCF7 was inactive. The inhibition result in assay [2], in assay [3], in [4] and in assay [6] was “Active” each time. For the same compound, the EC50 with THP-1, in the assay with RS4-11, in the assay with RPMI-8226, with HL-60, in the assay with K562 and in the assay with CWR22R was > 10 µM each time. In addition, the concentration for a half-maximal effect (EC50) in the assay on LN-229, with SK-BR-3, with NCI-H2009, with G-401 and in the assay with Daoy was > 10 µM each time. The inhibition entry in assay [5] was “Dose-Dependent Effect”.
For the compound `COc1cc2c(NC3CCN(C(C)C)CC3)nc(C3CCCCC3)nc2cc1OCCCN1CCCC1`, the inhibition entry in assay [1], in assay [2], in [3], in assay [4] and in [5] was “Active” in each case. The EC50 worked out at 4.9 µM in the assay with THP-1; 3.1 µM in the assay with RS4-11; 5.1 µM in the assay with RPMI-8226; 6.5 µM in the assay on HL-60; 5.3 µM in the assay with K562; 0.2 µM with CWR22R. The half-maximal effective concentration (EC50) was found to be 0.5 µM in the assay with LN-229; 0.6 µM in the assay on SK-BR-3; 3.9 µM in the assay with NCI-H2009; 0.4 µM with G-401; 0.1 µM in the assay with Daoy.
